Assay results from ChEMBL document CHEMBL1165950, “Design and synthesis of new potent anticancer pyrazoles with high FLT3 kinase inhibitory selectivity” (Bioorg Med Chem, 2010).

Experiments:
Type in all cases: functional
[1] = tested on: HT-29; assay: Cytotoxicity against human HT-29 cells assessed as cell growth at 100 nM after 48 hrs by sulforhodamine B assay; conditions: HT-29, 48 h, read-out: Activity
[2] = tested on: Malme-3M; assay: Cytotoxicity against human MALME-3M cells assessed as cell growth at 100 nM after 48 hrs by sulforhodamine B assay; conditions: read-out: Activity
[3] = Cytotoxicity against human Hs 578T cells assessed as cell growth at 0.001 uM after 48 hrs by sulforhodamine B assay; conditions: read-out: Activity
[4] = tested on: A498; assay: Cytotoxicity against human A498 cells assessed as cell growth at 100 nM after 48 hrs by sulforhodamine B assay; conditions: A498, 48 h, read-out: Activity
How it was run: (§1)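 NCI-60 five-dose screen. Cells were grown in RPMI 1640 with 5% FBS and 2 mM L-glutamine, plated at 5000–40,000 cells/well and preincubated for 24 h. Time-zero plates were TCA-fixed. DMSO-solubilized drug was added at five concentrations (10-fold or ½-log serial dilutions) for 48 h at 37 °C, 5% CO2. Cells were TCA-fixed, stained with 0.4% SRB and read at 515 nm. Percent growth used time-zero, control and test absorbances.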

[5] = tested on: DU-145; assay: Cytotoxicity against human DU145 cells assessed as cell growth at 100 nM after 48 hrs by sulforhodamine B assay; conditions: DU-145, 48 h, read-out: Activity
[6] = tested on: SF-539; assay: Cytotoxicity against human SF539 cells assessed as cell growth at 10 uM; conditions: read-out: Activity
How it was run: (§2)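 NCI-60 screen: cells grown in RPMI 1640 with 5% FBS and 2 mM L-glutamine, plated at 5000–40,000 cells/well according to doubling time, and preincubated 24 h at 37 °C, 5% CO2. The single 10 µM dose (DMSO stock) was added, then incubated 48 h. Cells were TCA-fixed and stained with 0.4% SRB, read at 515 nm, and growth % calculated against time-zero and control plates.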

[7] = tested on: SNB-19; assay: Cytotoxicity against human SNB19 cells assessed as cell growth at 10 uM; conditions: read-out: Activity; how it was run: as §2
[8] = tested on: UACC-62; assay: Cytotoxicity against human UACC62 cells assessed as cell growth at 10 uM; conditions: read-out: Activity; how it was run: as §2
[9] = tested on: 786-0; assay: Cytotoxicity against human 786-0 cells assessed as cell growth at 10 uM; conditions: read-out: Activity
How it was run: (§3)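 Single-dose NCI-60 screen at 10 µM. Cells were grown in RPMI 1640 with 5% FBS and 2 mM L-glutamine, then treated for 48 h at 37 °C. Protein was measured by SRB staining with absorbance at 515 nm. Percentage growth was recorded, and inhibition percentage was calculated as 100 minus growth percentage.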

[10] = tested on: T47D; assay: Cytotoxicity against human T47D cells assessed as cell growth at 10 uM; conditions: read-out: Activity; how it was run: as §2
[11] = tested on: K562; assay: Cytotoxicity against human K562 cells assessed as cell growth at 0.001 uM after 48 hrs by sulforhodamine B assay; conditions: K562, 48 h, read-out: Activity
[12] = Cytotoxicity against human […] cells assessed as cell growth at 0.001 uM after 48 hrs by sulforhodamine B assay; conditions: read-out: Activity
[13] = tested on: HT-29; assay: Cytotoxicity against human HT-29 cells assessed as cell growth at 1 uM after 48 hrs by sulforhodamine B assay; conditions: HT-29, 48 h, read-out: Activity
[14] = tested on: SNB-19; assay: Cytotoxicity against human SNB19 cells assessed as cell growth at 1 uM after 48 hrs by sulforhodamine B assay; conditions: SNB-19, 48 h, read-out: Activity
[15] = tested on: NCI-H322M; assay: Cytotoxicity against human NCI-H322M cells assessed as cell growth at 0.01 uM after 48 hrs by sulforhodamine B assay; conditions: read-out: Activity
[16] = tested on: SNB-19; assay: Cytotoxicity against human SNB19 cells assessed as cell growth at 0.01 uM after 48 hrs by sulforhodamine B assay; conditions: SNB-19, 48 h, read-out: Activity
[17] = tested on: Malme-3M; assay: Cytotoxicity against human MALME-3M cells assessed as cell growth at 0.01 uM after 48 hrs by sulforhodamine B assay; conditions: read-out: Activity
[18] = tested on: A498; assay: Cytotoxicity against human A498 cells assessed as cell growth at 0.01 uM after 48 hrs by sulforhodamine B assay; conditions: A498, 48 h, read-out: Activity; how it was run: as §1
[19] = tested on: PC-3; assay: Cytotoxicity against human PC3 cells assessed as cell growth at 0.01 uM after 48 hrs by sulforhodamine B assay; conditions: PC-3, 48 h, read-out: Activity
[20] = tested on: NCI-H322M; assay: Cytotoxicity against human NCI-H322M cells assessed as cell growth at 0.001 uM after 48 hrs by sulforhodamine B assay; conditions: read-out: Activity
[21] = tested on: NCI-H460; assay: Cytotoxicity against human NCI-H460 cells assessed as cell growth at 0.001 uM after 48 hrs by sulforhodamine B assay; conditions: NCI-H460, 48 h, read-out: Activity
[22] = tested on: COLO 205; assay: Cytotoxicity against human COLO205 cells assessed as cell growth at 0.001 uM after 48 hrs by sulforhodamine B assay; conditions: COLO 205, 48 h, read-out: Activity; how it was run: as §1
[23] = tested on: HCT-116; assay: Cytotoxicity against human HCT116 cells assessed as cell growth at 0.001 uM after 48 hrs by sulforhodamine B assay; conditions: HCT-116, 48 h, read-out: Activity
[24] = tested on: 786-0; assay: Cytotoxicity against human 786-0 cells assessed as cell growth at 0.001 uM after 48 hrs by sulforhodamine B assay; conditions: 786-0, 48 h, read-out: Activity; how it was run: as §1
[25] = tested on: ACHN; assay: Cytotoxicity against human ACHN cells assessed as cell growth at 0.001 uM after 48 hrs by sulforhodamine B assay; conditions: read-out: Activity; how it was run: as §1
[26] = tested on: SN12C; assay: Cytotoxicity against human SN12C cells assessed as cell growth at 0.001 uM after 48 hrs by sulforhodamine B assay; conditions: read-out: Activity
[27] = tested on: U-251; assay: Growth inhibition of human U251 cells after 48 hrs by sulforhodamine B assay; conditions: U-251, 48 h
How it was run: (§4)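 NCI 60-cell screen, five-dose mode. Cells grown in RPMI 1640 with 5% FBS and 2 mM L-glutamine and plated at 5000-40,000 cells/well according to doubling time. After 24 h preincubation, a Tz plate was TCA-fixed. Five concentrations (10-fold or 1/2 log dilutions) were applied for 48 h at 37 °C. SRB staining read at 515 nm. IC50 taken from [(Ti-Tz)/(C-Tz)]×100 = 50.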

[28] = tested on: SK-OV-3; assay: Growth inhibition of human SKOV3 cells after 48 hrs by sulforhodamine B assay; conditions: SK-OV-3, 48 h; how it was run: as §4
[29] = tested on: SR; assay: Cytotoxicity against human SR cells assessed as cell growth at 10 uM; conditions: read-out: Activity; how it was run: as §2
[30] = tested on: EKVX; assay: Cytotoxicity against human EKVX cells assessed as cell growth at 10 uM; conditions: read-out: Activity; how it was run: as §3
[31] = tested on: NCI-H23; assay: Cytotoxicity against human NCI-H23 cells assessed as cell growth at 10 uM; conditions: read-out: Activity; how it was run: as §2
[32] = tested on: EKVX; assay: Cytotoxicity against human EKVX cells assessed as cell growth at 10 uM after 48 hrs by sulforhodamine B assay; conditions: read-out: Activity
[33] = tested on: HT-29; assay: Cytotoxicity against human HT-29 cells assessed as cell growth at 10 uM after 48 hrs by sulforhodamine B assay; conditions: HT-29, 48 h, read-out: Activity
[34] = tested on: M14; assay: Cytotoxicity against human M14 cells assessed as cell growth at 10 uM after 48 hrs by sulforhodamine B assay; conditions: M14, 48 h, read-out: Activity
[35] = Cytotoxicity against human Hs 578T cells assessed as cell growth at 10 uM after 48 hrs by sulforhodamine B assay; conditions: read-out: Activity
[36] = read-out: LC50 (the source's name)

COc1cc(C)cc(-c2nn(CC#N)cc2-c2ccnc(-c3ccc(N(C)C)cc3)c2)c1
growth at 0.1 µM [1]: 25%
growth at 0.1 µM [2]: 46%
growth at 0.001 µM [3]: 103%
growth at 0.1 µM [4]: -8%
growth at 0.1 µM [5]: 2%
growth at 10 µM [6]: -17.5%
growth at 10 µM [7]: 15.9%
growth at 10 µM [8]: 19.1%
growth at 10 µM [9]: 5.8%
growth at 10 µM [10]: 39%
growth at 0.001 µM [11]: 66%
growth at 0.001 µM [12]: 104%
growth at 1 µM [13]: -29%
growth at 1 µM [14]: 19%
growth at 0.01 µM [15]: 108%
growth at 0.01 µM [16]: 97%
growth at 0.01 µM [17]: 91%
growth at 0.01 µM [18]: 88%
growth at 0.01 µM [19]: 96%
growth at 0.001 µM [20]: 99%
growth at 0.001 µM [21]: 103%
growth at 0.001 µM [22]: 107%
growth at 0.001 µM [23]: 96%
growth at 0.001 µM [24]: 101%
growth at 0.001 µM [25]: 95%
growth at 0.001 µM [26]: 100%
GI50 [27]: 415 nM
TGI [27]: 5860 nM
CC50 [27, 36]: > 100000 nM
GI50 [28]: 304 nM
TGI [28]: 882 nM
CC50 [28, 36]: > 100000 nM
growth at 10 µM [29]: 9.06%
growth at 10 µM [30]: 41%
growth at 10 µM [31]: -3.77%
growth at 10 µM [32]: 23%
growth at 10 µM [33]: -66%
growth at 10 µM [34]: -16%
growth at 10 µM [35]: -5%
